# Active and inactive are the calls of the source. No cut-off for these calls is given here.
# Key:
# [1] = test system: Mycobacterium tuberculosis H37Rv; test: Inhibition of PKS13 in Mycobacterium tuberculosis H37Rv assessed as reduction in bacterial growth after […] by MABA
# Vero = test: Cytotoxicity against African green monkey Vero cells after 72 hrs by MABA; assay type: cell-based; details: Chlorocebus sabaeus
# [2] = Selectivity index, ratio of IC50 for African green monkey Vero cells to MIC=<90 for Mycobacterium tuberculosis H37Rv; assay type: toxicity; details: read-out: Selectivity Index
# Summary of the method: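 Vero (African green monkey kidney) cytotoxicity IC50 by MABA, divided by the MABA MIC against M. tuberculosis H37Rv to give SI = IC50/MIC.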
# [3] = test system: Mycobacterium tuberculosis; test: Antitubercular activity against Mycobacterium tuberculosis H37Rv infected in Balb/C mouse assessed as reduction in bacterial growth in mouse serum at 100 mg/kg, po administered via gavage after 30 to 120 mins by MABA; assay type: functional, organism-based
# Summary of the method: (§1)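 Oral serum inhibition titration. Six-week female BALB/c mice (20 g) gavaged with 100 mg/kg compound suspended in 0.5% carboxymethylcellulose. Isoniazid 10 mg/kg was the positive control and vehicle alone the negative control. Cardiac blood taken at 30, 60 and 120 min and serum separated. Serum two-fold serially diluted with 10^4 CFU M. tuberculosis H37Rv, incubated 7 days, read by MABA.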
# [4] = test system: Mycobacterium tuberculosis; test: Antitubercular activity against Mycobacterium tuberculosis by microdilution method; assay type: functional
# Summary of the method: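 Whole-cell MIC against M. tuberculosis strain H37Rv, measured by the microplate Alamar Blue assay (MABA) following a previously reported procedure; MIC values given in […].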
# MRC5 = test: Cytotoxicity against human MRC5 cells after 48 hrs by CellTiter96 AQueous one solution assay; assay type: cell-based; details: MRC5, 48 h
# Summary of the method: (§2)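 Human cell cytotoxicity. QSG-7701 and HEK293 grown in DMEM; MRC-5 and HFL-1 grown in DMEM/F12. Both media carried 10% FBS with penicillin/streptomycin, 37°C, 5% CO2. Cells seeded at 5,000/well, incubated overnight, then exposed to compound for 48 h. CellTiter 96 AQueous One added for 1 h, absorbance read at 490 nm. IC50 is the mean of three independent experiments.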
# HFL1 = test: Cytotoxicity against HFL1 cells after 48 hrs by CellTiter96 AQueous one solution assay; assay type: cell-based; details: Homo sapiens, HFL1, 48 h; summary of the method: as §2
# [5] = Cytotoxicity against human QSG7701 cells after 48 hrs by CellTiter96 AQueous one solution assay; assay type: cell-based; details: QSG7701, 48 h; summary of the method: as §2
# HEK293 = test: Cytotoxicity against human HEK293 cells after 48 hrs by CellTiter96 AQueous one solution assay; assay type: cell-based; details: HEK293, 48 h; summary of the method: as §2
# [6] = Metabolic stability in human liver microsomes assessed as parent compound remaining at 10 uM after 60 mins in presence of NADPH; assay type: ADME, microsome; details: read-out: Stability
# [7] = Selectivity index, ratio of IC50 for human MRC5 cells to MIC=<90 for Mycobacterium tuberculosis H37Rv; assay type: toxicity; details: read-out: Selectivity Index
# [8] = Selectivity index, ratio of IC50 for human HFL1 cells to MIC=<90 for Mycobacterium tuberculosis H37Rv; assay type: toxicity; details: read-out: Selectivity Index
# [9] = Selectivity index, ratio of IC50 for human QSG7701 cells to MIC=<90 for Mycobacterium tuberculosis H37Rv; assay type: toxicity; details: read-out: Selectivity Index
# [10] = Selectivity index, ratio of IC50 for human HEK293 cells to MIC=<90 for Mycobacterium tuberculosis H37Rv; assay type: toxicity; details: read-out: Selectivity Index
# [11] = test system: Mycobacterium tuberculosis; test: Antitubercular activity against Mycobacterium tuberculosis H37Rv infected in Balb/C mouse assessed as reduction in bacterial growth in mouse serum at 100 mg/kg, po administered via gavage after 30 mins dose by MABA; assay type: functional, organism-based; summary of the method: as §1
SMILES,MIC=<90 [1],other results
CCOC(=O)c1c(-c2ccccc2)oc2ccc(O)c(CN3CCC(C)CC3)c12,2.5 µM,IC50 (Vero): 16 µg/mL; selectivity ratio [2]: 16; Activity [3]: inactive
CCOC(=O)c1c(-c2ccc(OC)cc2OC)oc2ccc(O)c(CN3CCCCC3)c12,16 µg/mL,
CCOC(=O)c1c(NC(=O)c2c(F)c(F)c(F)c(F)c2F)sc(C(N)=O)c1C,,MIC [4]: 0.5 µM
COC(=O)c1c(NC(=O)c2c(F)c(F)c(F)c(F)c2F)sc2c1CCCCC2,,MIC [4]: 1 µM
CCOC(=O)c1c(-c2ccccc2)oc2ccc(O)c(CN3CCN(C)CC3)c12,> 64 µg/mL,
O=C(Nc1ccccc1)c1c(-c2ccccc2)oc2ccc(O)c(CN3CCCCC3)c12,8 µg/mL,
COc1ccc2c(c1)oc(=O)c1c2oc2ccc(O)c(CN3CCCCC3)c21,0.25 µg/mL,"IC50 (Vero): 4 µg/mL; selectivity ratio [2]: 16; IC50 (MRC5): > 50 µg/mL; IC50 (HFL1): 50.2 µg/mL; IC50 [5]: 38.8 µg/mL; IC50 (HEK293): > 50 µg/mL; Activity [3]: Active; remaining at 1 h, 10 µM [6]: 45.5%; selectivity ratio [7]: > 100; selectivity ratio [8]: > 100; selectivity ratio [9]: > 100; selectivity ratio [10]: > 100"
O=c1oc2cc(F)ccc2c2oc3ccc(O)c(CN4CCCCC4)c3c12,1 µg/mL,IC50 (Vero): 8 µg/mL; selectivity ratio [2]: 8
O=c1oc2ccccc2c2oc3ccc4c(c3c12)CN(C1CCCCC1)CO4,16 µg/mL,
Cc1cc2oc(=O)c3c(oc4ccc5c(c43)CN(CC3CC3)CO5)c2cc1C,8 µg/mL,
COc1ccc2oc(=O)c3c(oc4ccc(O)c(CN5CCCCC5)c43)c2c1,4 µg/mL,
CCOC(=O)c1c(-c2ccccc2)oc2ccc(OC)c(CN3CCCCC3)c12,16 µg/mL,
O=C(NC1CC1)c1c(-c2ccccc2)oc2ccc(O)c(CN3CCCCC3)c12,8 µg/mL,
CCOC(=O)c1c(-c2ccccc2)oc2ccc3c(c12)CN(CCC(C)C)CO3,4 µg/mL,
CCOC(=O)c1c(-c2ccccc2)oc2ccc(O)c(CN3CCOCC3)c12,> 64 µg/mL,
O=c1oc2ccccc2c2oc3ccc4c(c3c12)CN(C1CCCC1)CO4,0.5 µg/mL,IC50 (Vero): 0.5 µg/mL; selectivity ratio [2]: 1
COc1ccc2oc(=O)c3c(oc4ccc5c(c43)CN(CC3CC3)CO5)c2c1,16 µg/mL,
O=c1oc2cc(Br)ccc2c2oc3ccc(O)c(CN4CCCCC4)c3c12,1 µg/mL,IC50 (Vero): 8 µg/mL; selectivity ratio [2]: 8
CCOC(=O)c1c(-c2ccc(Br)cc2OC)oc2ccc(O)c(CN3CCCCC3)c12,> 64 µg/mL,
CCNC(=O)c1c(-c2ccccc2)oc2ccc(O)c(CN3CCCCC3)c12,4 µg/mL,
O=c1oc2ccccc2c2oc3ccc(O)c(CN4CCCCC4)c3c12,0.125 to 0.25 µg/mL,"IC50 (Vero): 4 µg/mL; selectivity ratio [2]: 16 to 32; IC50 (MRC5): > 50 µg/mL; IC50 (HFL1): > 50 µg/mL; IC50 [5]: > 50 µg/mL; IC50 (HEK293): > 50 µg/mL; Activity [3]: Active; Activity [11]: Active; remaining at 1 h, 10 µM [6]: 14.5%; selectivity ratio [7]: > 100; selectivity ratio [8]: > 100; selectivity ratio [9]: > 100; selectivity ratio [10]: > 100"
CCCN(CCC)Cc1c(O)ccc2oc(-c3ccccc3)c(C(=O)OCC)c12,8 µg/mL,
CCOC(=O)c1c(-c2ccccc2)oc2ccc(O)cc12,> 64 µg/mL,
O=C(NC12CC3CC(CC(C3)C1)C2)c1c(-c2ccccc2)oc2ccc(O)c(CN3CCCCC3)c12,> 64 µg/mL,
CCOC(=O)c1c(-c2ccc(C)cc2)oc2ccc3c(c12)CN(CC1CC1)CO3,4 µg/mL,

SMILES,MIC=<90 [1],other results
CCOC(=O)c1c(-c2ccccc2)oc2ccc(O)c(CN3CCCC3)c12,2 µg/mL,
O=C(O)c1c(-c2ccccc2)oc2ccc(O)c(CN3CCCCC3)c12,> 64 µg/mL,
COc1ccc2c(c1)oc(=O)c1c2oc2ccc3c(c21)CN(CC1CC1)CO3,2 µg/mL,
CCOC(=O)c1c(-c2ccccc2)oc2ccc3c(c12)CN(CC1CC1)CO3,1 µg/mL,IC50 (Vero): 8 µg/mL; selectivity ratio [2]: 8
O=c1oc2cc(Cl)c(Cl)cc2c2oc3ccc4c(c3c12)CN(CC1CC1)CO4,> 64 µg/mL,
CCOC(=O)c1c(-c2ccc(OC)cc2)oc2ccc(O)c(CN3CCCCC3)c12,16 µg/mL,
CCOC(=O)c1c(-c2cc(C)ccc2OC)oc2ccc3c(c12)CN(CC1CC1)CO3,8 µg/mL,
O=c1oc2ccccc2c2oc3ccc4c(c3c12)CN(CC1CC1)CO4,2 µg/mL,
CCOC(=O)c1c(-c2ccccc2)oc2ccc3c(c12)CN(C1CCCC1)CO3,2 µg/mL,
CCOC(=O)c1c(-c2ccc(OC)cc2)oc2ccc3c(c12)CN(CC1CC1)CO3,2 µg/mL,
Cc1ccc2oc(=O)c3c(oc4ccc5c(c43)CN(CC3CC3)CO5)c2c1,4 µg/mL,
O=c1oc2ccccc2c2oc3ccc(O)cc3c12,> 64 µg/mL,
O=C(NCc1ccccc1)c1c(-c2ccccc2)oc2ccc(O)c(CN3CCCCC3)c12,16 µg/mL,
CCOC(=O)c1c(-c2ccccc2)oc2ccc(O)c(CN3CCC(CO)CC3)c12,16 µg/mL,
O=c1oc2ccc(Cl)cc2c2oc3ccc4c(c3c12)CN(CC1CC1)CO4,16 µg/mL,
O=c1oc2ccc(F)cc2c2oc3ccc4c(c3c12)CN(CC1CC1)CO4,16 µg/mL,
CCOC(=O)c1c(-c2ccc(C(F)(F)F)cc2)oc2ccc(O)c(CN3CCCCC3)c12,8 µg/mL,
CCOC(=O)c1c(-c2cc(C)c(C)cc2OC)oc2ccc(O)c(CN3CCCCC3)c12,4 µg/mL,
CCOC(=O)c1c(-c2ccccc2)oc2ccc3c(c12)CN(C1CC1)CO3,16 µg/mL,
O=c1oc2ccc(Br)cc2c2oc3ccc4c(c3c12)CN(CC1CC1)CO4,8 µg/mL,
CCOC(=O)c1c(-c2ccc(F)cc2OC)oc2ccc(O)c(CN3CCCCC3)c12,8 µg/mL,
CCOC(=O)c1c(-c2ccc(F)cc2)oc2ccc(O)c(CN3CCCCC3)c12,0.5 µg/mL,IC50 (Vero): 16 µg/mL; selectivity ratio [2]: 32; Activity [3]: inactive
CCOC(=O)c1c(-c2ccccc2)oc2ccc(O)c(CN3CCCCC3)c12,2 µg/mL,
Cc1ccc2oc(=O)c3c(oc4ccc(O)c(CN5CCCCC5)c43)c2c1,0.5 µg/mL,IC50 (Vero): 8 µg/mL; selectivity ratio [2]: 16
